Data on four molecules can be found in ChEMBL document CHEMBL4433212, “First-of-its-kind STARD3 Inhibitor: In Silico Identification and Biological Evaluation as Anticancer Agent” (ACS Med Chem Lett, 2019).

The subject of data set [1] is MCF7. The data set can be described thus: Anticlonogenic activity against human MCF7 cells assessed as reduction in cell proliferation after 10 days with replacement of medium for every 3 days by crystal violet staining based visual analysis. It counts as functional. Put shortly:
(§1)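 MCF7, MDA-MB-231 and HCT-116 cells treated with a range of inhibitor concentrations, grown until colonies became visible; colony forming efficiency scored by visual inspection.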

The target in data set [2] is T1, StAR-related lipid transfer protein 3 (Mus musculus) (UniProt Q61542).
T1 sequence (whole entry): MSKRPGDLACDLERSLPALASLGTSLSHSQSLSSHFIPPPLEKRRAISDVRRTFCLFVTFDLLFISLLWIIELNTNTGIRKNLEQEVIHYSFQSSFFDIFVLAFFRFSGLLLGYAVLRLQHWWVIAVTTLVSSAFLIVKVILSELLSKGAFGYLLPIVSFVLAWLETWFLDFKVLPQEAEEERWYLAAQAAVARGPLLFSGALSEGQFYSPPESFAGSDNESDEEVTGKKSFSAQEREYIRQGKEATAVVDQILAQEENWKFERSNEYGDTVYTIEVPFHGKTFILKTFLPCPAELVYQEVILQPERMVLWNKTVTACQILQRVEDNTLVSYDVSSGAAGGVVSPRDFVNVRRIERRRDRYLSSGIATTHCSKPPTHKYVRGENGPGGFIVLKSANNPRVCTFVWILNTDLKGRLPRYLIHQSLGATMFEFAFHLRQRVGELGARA
The data set can be described thus: Induction of STARD3 degradation in cycloheximide treated mouse NIH/3T3 cells at 100 uM incubated for 24 hrs followed by addition of cycloheximide and measured after 12 hrs by Western blot analysis. Put shortly: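 NIH3T3 fibroblasts pretreated with 100 μM inhibitor for 24 h, then given cycloheximide 10 μg/mL and harvested at timed points (hours); STARD3 protein followed by Western blot to track degradation kinetics.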

The test system of data set [3] is MDA-MB-231. The data set can be described thus: Antiproliferative activity against human MDA-MB-231 after 96 hrs by Cell Titer-Glo based luminescence assay. It counts as functional. Particulars: MDA-MB-231, 96 h. For orientation: In ATP-based viability assays light output follows the ATP content of the culture.
Data set [4] deals with T2, StAR-related lipid transfer protein 3 (Homo sapiens) (UniProt Q14849).
T2 sequence (whole entry): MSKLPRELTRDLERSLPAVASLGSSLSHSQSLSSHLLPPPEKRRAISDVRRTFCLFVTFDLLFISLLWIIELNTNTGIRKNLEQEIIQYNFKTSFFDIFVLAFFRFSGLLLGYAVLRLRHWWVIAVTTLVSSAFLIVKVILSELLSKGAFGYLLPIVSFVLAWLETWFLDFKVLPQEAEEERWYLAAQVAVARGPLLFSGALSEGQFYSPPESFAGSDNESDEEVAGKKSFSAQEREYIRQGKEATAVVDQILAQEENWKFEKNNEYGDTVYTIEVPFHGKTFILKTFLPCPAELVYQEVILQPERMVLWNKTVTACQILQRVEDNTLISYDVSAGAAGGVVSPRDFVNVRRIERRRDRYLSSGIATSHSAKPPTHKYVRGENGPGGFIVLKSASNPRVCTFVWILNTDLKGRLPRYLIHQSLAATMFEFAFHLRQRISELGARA
The data set can be described thus: Inhibition of STARD3 in human MDA-MB-231 cells assessed as increase in FAK protein level at 100 uM incubated for 24 hrs by Western blot analysis. It counts as cell-based. Put shortly: (§2)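 MDA-MB-231 cells treated with 100 μM inhibitor for 24 and 48 h; total FAK and pTyr397-FAK levels assessed by Western blot against untreated cells.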
On the technique in general: Immunoblotting shows a protein as a band on a membrane.

The target of data set [5] is T3, StAR-related lipid transfer protein 3 (Homo sapiens, UniProt Q14849).
T3 sequence (Q14849 whole entry): T2 sequence (whole entry)
The data set can be described thus: Inhibition of recombinant human His-tagged StAR-related lipid transfer protein 3 START domain expressed in Escherichia coli BL21(DE3) cells assessed as reduction of protein interaction with cholesterol using 3-hexanoyl-NBD Cholesterol as substrate incubated for 5 mins by competition binding fluorescent assay. Put shortly: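 Competition binding fluorescent assay of cholesterol binding to STARD3, adapted from Tsujishita and Hurley; STARD3 used at 5 μM, selected from a binding titration curve as giving 55.9% completely bound state; IC50 determined.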

For data set [6], the system named is NIH3T3. The data set can be described thus: Effect on STARD3 mRNA level in mouse NIH/3T3 cells at 0 to 100 uM incubated for 48 hrs by RT-PCR method. It counts as ADME, cell-based. Particulars: nih3t3, 48 h. Put shortly:
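NIH3T3 fibroblasts exposed to two inhibitor concentrations for 48 h; STARD3 mRNA level then measured.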

Data set [7] relates to MCF7. The data set can be described thus: Antiproliferative activity against human MCF7 cells after 96 hrs by Cell Titer-Glo based luminescence assay. It counts as functional. To be noted: MCF7, 96 h.
In data set [8] the target is T2, StAR-related lipid transfer protein 3 (Homo sapiens). The data set can be described thus: Inhibition of STARD3 in human MDA-MB-231 cells assessed as increase in phosphorylated FAK protein level at Tyr397 residue at 100 uM incubated for 48 hrs by Western blot analysis. It counts as cell-based. A digest of the protocol: as §2
In data set [9] the test system is HCT-116. The data set can be described thus: Antiproliferative activity against human HCT116 cells after 96 hrs by Cell Titer-Glo based luminescence assay. Particulars: HCT-116, 96 h. It counts as functional.
Data set [10] has as its system MDA-MB-231. The data set can be described thus: Anticlonogenic activity against human MDA-MB-231 cells assessed as reduction in cell proliferation after 10 days with replacement of medium for every 3 days by crystal violet staining based visual analysis. It counts as functional. A digest of the protocol:
as §1

Data set [11] concerns the target T2, StAR-related lipid transfer protein 3 (Homo sapiens). The data set can be described thus: Inhibition of STARD3 in human MDA-MB-231 cells assessed as increase in phosphorylated FAK protein level at Tyr397 residue at 100 uM incubated for 24 hrs by Western blot analysis. It counts as cell-based. A digest of the protocol:
as §2

Data set [12] deals with HCT-116. The data set can be described thus: Anticlonogenic activity against human HCT116 cells assessed as reduction in cell proliferation after 10 days with replacement of medium for every 3 days by crystal violet staining based visual analysis. It counts as functional. A digest of the protocol:
as §1

Data set [13] deals with T2, StAR-related lipid transfer protein 3 (Homo sapiens). The data set can be described thus: Inhibition of STARD3 in human MDA-MB-231 cells assessed as increase in FAK protein level at 100 uM incubated for 48 hrs by Western blot analysis. It counts as cell-based. A digest of the protocol: as §2

Calls of active or inactive are those of the source. No cut-off for these calls is given here. Where only a bound is given, the exact number is not on record here.

In general, IC50 refers to the point on the concentration scale where inhibition reaches its midpoint. On to `O=c1nc(/C=C/c2ccc(O)c([N+](=O)[O-])c2)[nH]c2c1CCN(Cc1ccccc1)C2`, for which the Activity result in data set [1] is “Dose-dependent effect”; in [6], “Non-Toxic”; in data set [10], “Dose-dependent effect”; in data set [12] it was “Dose-dependent effect”. The result in [2] was Active. Further, the half-maximal inhibitory concentration (IC50) in data set [3] stood at 49.7 µM; in data set [5] it was 35 µM; in data set [7], 106 µM; in [9], 70.7 µM. Besides, the inhibition entry in data set [4], in [8], in data set [11] and in data set [13] was “Active” each time.
Turning to `O=C(COC(=O)c1ccc(-c2ccc(O)cc2)cc1)NCc1ccc(F)cc1`, in [5], the IC50 is above 100 µM.
Still for that read-out and setting: to `O=C1CN(c2ccc(NC(=O)c3csc(-c4cccc(Cl)c4)n3)cn2)CCN1` belongs above 100 µM; to `O=C(/C=C/c1ccccc1F)Nc1ccc(N2CCNC(=O)C2)c(Cl)c1`, above 100 µM.
